This is a sample that favours compounds with a hit; in the whole collection about 1.5% have one here.
STAT3 inh-1 = IL-6 driven STAT3 reporter inhibitors, primary screen, U3A cells, luciferase, luminescence, MLSCN library; IL-6 STAT3-luciferase reporter; host cell line lacks STAT1; inhibition, % at 5.5 µM; hit rate 0.89% among 190,000; AID 862, 2007;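 active = inhibition above the mean inhibition across all screened compounds plus 3 SD, cut at about 44% in these data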
Hep lipid drop = inhibitors of hepatocyte lipid droplet formation, primary screen, imaging, high-throughput imaging, BODIPY stain; hit rate 0.4% among 240,000; AML12 mouse hepatocytes, oleate lipid droplets; inhibition, % at 6.5 µM; AID 1656, 2009;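 active = lipid droplet intensity inhibited by at least 50%, with more than 500 cells counted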
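Assay system: AML12 hepatocytes (mouse) / Also added: 100 µM oleic acid challenge / Times: overnight treatment with compound plus oleate / Detection: high-content imaging of BODIPY-stained droplets and DAPI nuclei / Evaluation: % inhibition of lipid droplet signal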
PPC-1+TRAIL kill = compounds killing PPC-1 cancer cells with TRAIL present, primary screen, TRAIL potentiator project, ATPLite luminescence, uHTS. PPC-1 cells + TRAIL, ATPLite viability luminescence. cell killing (% activity), % at 4 µM or 5 µM. hit rate 0.41% among 220,000. AID 1443, 2008;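 active = cell killing above 50% in the first pass at 4 µM, then a duplicate retest at 5 µM averaging 50% or more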
STAT1 blocker = STAT1 signaling inhibitors, primary screen, cell-based, HTS, luciferase reporter. NIH 3T3 STAT1-luciferase reporter, IFN-gamma, luminescence. inhibition, % at 5.5 µM. hit rate 0.35% among 200,000. AID 920, 2007;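 active = inhibition above a set limit, the mean inhibition across all tested compounds plus 3 SD, cut at about 34% in these data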
TAG inh = inhibitors of triacylglycerol accumulation, primary screen, cell-based, uHTS, fluorescence, H9c2; H9c2 cells, Nile Red lipid (TAG) fluorescence; cells loaded with 200 µM oleic acid; inhibition, % at 12.5 µM; hit rate 0.66% among 230,000;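 active = pattern-corrected inhibition of lipid staining of at least 50% with the nuclear-stain viability signal not falling by more than 50%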
Platelet DG rel = inhibitors of platelet dense granule secretion, primary screen, cell-based, MLPCN, human platelets. human platelet-rich plasma, SFLLRN dense granule ATP release, luminescence. inhibition, %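 (compounds screened at 7.5 µM in platelet-rich plasma)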. hit rate 0.22% among 300,000. AID 1663, 2009;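 active = mean replicate score, as percent of positive control, at or above 50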
STAT3 inh-2 = STAT3 reporter inhibitors, retest of hits, confirmation, U3A cells, luciferase, luminescence; shares compounds with STAT3 inh-1; IL-6 STAT3 luciferase reporter; cell line lacks STAT1; inhibition, % at 5.7 µM; hit rate 45% among 1,200; AID 1265, 2008;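 active = inhibition above the hit cutoff computed for the primary STAT3 screen, cut at about 44% in these data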
NFkB inh 2 = NF-kB reporter inhibitors in human cells, confirmation, counter-screen for STAT3 inhibitor project, cell-based, HEK293T, luciferase, TNF-alpha stimulus; hit rate 36% among 1,200; AID 1308, 2008; TNF-alpha induced; inhibition, % at 5.7 µM; shares compounds with STAT3 inh-1;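 active = inhibition above the mean of solvent-only control wells plus 3 SD, cutoff set per campaign, cut at about 13% in these data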
STAT1 inh 2 = STAT1 reporter inhibitors, IFN-gamma induced, confirmation, counter-screen for STAT3 inhibitor project, cell-based, NIH 3T3, luciferase luminescence; shares compounds with STAT3 inh-1; NIH 3T3 STAT1-luciferase reporter; inhibition, % at 5.7 µM; hit rate 27% among 1,200;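 active = inhibition above the mean plus 3 SD of solvent-only control wells, limit set per screening run, cut at about 16% in these data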
Hits are given with their value; – = inactive; · = no result given.

SMILES	STAT3 inh-1	Hep lipid drop	PPC-1+TRAIL kill	STAT1 blocker	TAG inh	Platelet DG rel	STAT3 inh-2	NFkB inh 2	STAT1 inh 2
O=c1c(Cl)c(Cl)cnn1Cc1ccccc1Cl	48	–	–	–	·	–	55	27	20
O=C(CSCC(=O)N1CCCCC1)Nc1nc(-c2cccs2)cs1	–	·	–	–	–	–	·	·	·
CC1(C)CC(=O)C(CC(=O)c2ccccc2)=C(NN=C(N)N)C1	·	·	·	·	–	·	·	·	·
CC(=O)c1ccc(S(=O)(=O)NCCC(=O)OCC(=O)N(Cc2ccccc2)C(C)(C)C)cc1	·	·	·	·	–	·	·	·	·
COc1ccc2cc3cc(C(=O)Nc4cc(OC)c(OC)c(OC)c4)oc3nc2c1	46	–	–	–	–	–	–	–	–
CC[C@]12c3[nH]c4ccc(Cl)cc4c3CCN1C(=O)[C@@H](CC(=O)NCCC1=CCCCC1)C[C@@H]2C(=O)N1CCN(C(=O)c2ccco2)CC1	·	·	·	·	–	·	·	·	·
O=C(c1ccc(CNS(=O)(=O)c2ccccc2)cc1)N1CCN(Cc2ccccc2)CC1	44	–	–	–	·	–	–	–	–
Cc1ccc2nc3n(c(=O)c2c1)-c1ncccc1C(=O)NC3Cc1ccc(O)cc1 (stereo unspecified)	·	·	·	·	–	·	·	·	·
CCOC(=O)c1ccc(NC(=O)CSc2nc3cccnc3n2C)cc1	54	·	–	–	–	–	–	–	–
CCC1NC(=O)c2cc3ccccc3cc2-n2c1nc1ccc(F)cc1c2=O (stereo unspecified)	·	·	·	·	–	·	·	·	·
Cc1ccc(OCC(=O)c2cc(C)n(-c3ccccc3)c2C)c([N+](=O)[O-])n1	61	–	–	–	·	–	45	15	–
CCOC(=O)C1(C)CCN1C(=O)c1ccc(C)cc1 (stereo unspecified)	·	·	·	·	–	·	·	·	·
CC(C)OC(=O)c1sc2nc(-c3ccccc3)ccc2c1N	61	·	–	–	·	–	–	–	–
COc1cc(OC)cc(C(=O)Nc2ccc(-c3nc4ccccc4o3)cc2)c1	46	·	–	–	–	–	45	–	–
CC(=O)Nc1ccc(SCC(=O)c2cc(C)n(-c3ccccc3F)c2C)cc1	54	–	–	–	·	–	–	–	–
Cn1nc(CC(=O)Nc2ccc3c(c2)OCCO3)c2ccccc2c1=O	83	–	–	–	–	–	78	34	28
CC1(C)SC(C)(C)N(C=O)C1C(=O)O (stereo unspecified)	·	·	·	·	–	·	·	·	·
COc1ccc(/C=C2/SC(=S)N(CCC(=O)O)C2=O)cc1	57	·	–	–	·	–	57	32	–
Cc1ccc(-c2nc3cc(C)ccc3o2)cc1	84	–	–	–	–	–	–	40	–
CCn1cc([N+](=O)[O-])c(C(=O)Nc2nc(-c3ccc(C)cc3)c(C)s2)n1	56	–	–	–	·	–	–	–	–
Cc1ccc(C)c(Nc2nc3ccccc3[nH]2)c1	·	·	·	·	–	·	·	·	·
C=CCn1c(C)cc(C(=O)COc2ccc(C)nc2[N+](=O)[O-])c1C	54	–	–	–	·	–	–	–	–
CN(C)c1cccc(NC(=O)C2Cc3c(-c4ccc(Cl)cc4)ccnc3O2)c1 (stereo unspecified)	·	·	·	·	–	·	·	·	·
CN=c1scc(C)n1/N=C/c1ccc(O)cc1	–	–	–	–	–	·	·	·	·
COc1ccc(C(=O)Nn2c(SCC(=O)NC3CCCCC3)nc3ccccc3c2=O)cc1	51	–	–	–	·	–	–	–	–
SMILES	STAT3 inh-1	Hep lipid drop	PPC-1+TRAIL kill	STAT1 blocker	TAG inh	Platelet DG rel	STAT3 inh-2	NFkB inh 2	STAT1 inh 2
CC(=O)CSc1nc2nccnc2[nH]1	·	·	·	·	–	·	·	·	·
CCOc1ccccc1NC(=O)CCC(=O)O	–	·	–	–	·	–	·	·	·
CCN(C(=O)CSc1nc2ccc(Cl)cc2[nH]1)C1CCS(=O)(=O)C1 (stereo unspecified)	·	·	·	·	–	·	·	·	·
COc1ccc(C(=O)c2sc3nc(-c4ccccc4)ccc3c2N)cc1	–	–	–	–	·	–	·	·	·
Cc1cccc2cc(-c3ccccc3)c(-c3ccccc3)c[n+]12	46	–	–	–	·	–	–	–	–
Fc1ccc(NC(=S)Nc2ccc(Cl)cc2Cl)cc1	44	–	–	–	·	–	–	–	–
O=C1CC2(CCCC2)C(=O)N1CN1CCN(S(=O)(=O)c2cc(F)ccc2F)CC1	·	·	·	·	–	·	·	·	·
O=C(O)c1ccccc1Nc1cc(Cl)c2nonc2c1[N+](=O)[O-]	·	–	·	·	–	–	·	·	·
O=C(Nc1nc(-c2ccc(Cl)s2)cs1)c1ccncc1	66	·	–	–	·	–	56	–	–
O=C1NC(=O)C2(CCCCC2)N1	·	·	·	·	–	·	·	·	·
Cc1nn(C)c(C)c1CN(Cc1nc(CCC(C)C)no1)C(C)C	76	–	–	–	–	–	78	27	20
Cc1cc(C)c(C#N)c(SCc2nnc(-c3ccccc3)o2)n1	67	–	72	–	–	–	–	–	–
Cn1nc(C2CC2)cc1NC(=O)C1(C)CCN1C(=O)c1ccccc1CCc1ccccc1 (stereo unspecified)	·	·	·	·	–	·	·	·	·
Nc1ccc(N=Nc2ccccc2O)c(N)c1	·	·	·	·	–	–	·	·	·
CC(=O)NC(c1cccc(F)c1)c1nc(-c2csc3ccccc23)cs1 (stereo unspecified)	·	·	·	·	–	·	·	·	·
c1ccc(-c2ccc(-c3ccccn3)nn2)nc1	51	·	–	–	·	–	–	–	–
CCCCNc1cc(C)nc(NCc2ccccc2)n1	44	·	–	–	–	–	–	13	27
O=C(c1cccs1)c1ccc(-c2cccs2)s1	61	·	–	–	–	–	–	–	–
CCn1cc([N+](=O)[O-])c(C(=O)Nc2nc(-c3ccc(C)c(C)c3)c(C)s2)n1	45	·	–	–	·	–	–	–	–
CNc1nc2cc([N+](=O)[O-])c([N+](=O)[O-])cc2nc1NC	72	–	–	–	·	–	65	28	20
